Data as given in ChEMBL document CHEMBL4257503, “N-Acetyl-3-aminopyrazoles block the non-canonical NF-kB cascade by selectively inhibiting NIK” (Medchemcomm, 2018).
Active and inactive are the calls of the source.

How the values were obtained:
[1] = biological target: Fibroblast growth factor receptor 1 (Homo sapiens, UniProt P11362); assay: Inhibition of wild-type FGFR1 (unknown origin)
Mus musculus = organism: Mus musculus; assay: Inhibition of mouse NIK kinase domain V480L mutant
[2] = Kinetic solubility in phosphate buffered saline at pH 7.4 measured after 60 mins; assay type: physicochemical; conditions: read-out: Kinetic_solubility
[3] = biological target: Dual specificity mitogen-activated protein kinase kinase 1 (Homo sapiens, UniProt Q02750); assay: Inhibition of wild-type MEK1 (unknown origin)
[4] = biological target: Mitogen-activated protein kinase kinase kinase 14 (Homo sapiens, UniProt Q99558); assay: Inhibition of NIK-induced NFkappaB activation in human EJM cells at 25 uM after 6 hrs by dual luciferase reporter gene assay relative to control; assay type: cell-based
Method in brief: (§1)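 Cells were nucleofected with the pGL4.32 NF-κB-RE firefly luciferase and pGL4.74 TK-Renilla plasmids (3 µg, 10:1 ratio) and cultured for 24 h at 37 °C. Compound (10, 25, 50 or 100 µM) was then added for 6 h. Firefly luminescence was normalised to Renilla from the same sample and expressed as % of vehicle control. Means ± SD of three independent experiments.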

MDA-MB-231 = assay: Inhibition of NFkappaB activation in human MDA-MB-231 cells at 100 uM after 6 hrs by dual luciferase reporter gene assay relative to control; assay type: cell-based; method in brief: as §1
[5] = biological target: Epidermal growth factor receptor (Homo sapiens, UniProt P00533); assay: Inhibition of wild-type EGFR (unknown origin)
[6] = biological target: Receptor-type tyrosine-protein kinase FLT3 (Homo sapiens, UniProt P36888); assay: Inhibition of wild-type FLT3 (unknown origin)
Homo sapiens = organism: Homo sapiens; assay: Inhibition of NFkappaB activation in human SKBR3 cells at 100 uM after 6 hrs by dual luciferase reporter gene assay relative to control; assay type: cell-based; method in brief: as §1
[7] = biological target: Serine/threonine-protein kinase Nek6 (Homo sapiens, UniProt Q9HC98); assay: Inhibition of NEK6 (unknown origin)
[8] = biological target: Cyclin-Y/Cyclin-dependent kinase 16 (Homo sapiens, UniProt Q00536); assay: Inhibition of PCTAIRE1/cyclinY (unknown origin); assay type: protein-complex assay
[9] = biological target: Serine/threonine-protein kinase PLK1 (Homo sapiens, UniProt P53350); assay: Inhibition of PLK1 (unknown origin)
[10] = biological target: T1, Inhibitor of nuclear factor kappa-B kinase subunit beta (Homo sapiens, UniProt O14920); assay: Inhibition of recombinant human full-length N-terminal GST-fused/His6-tagged IKKbeta (M1 to S756 residues) expressed in Sf9 insect cells using ERLLDDRHDSGLDSMKDEE peptide as substrate measured after 60 mins by ADP-Glo kinase assay
T1 sequence (O14920 whole entry): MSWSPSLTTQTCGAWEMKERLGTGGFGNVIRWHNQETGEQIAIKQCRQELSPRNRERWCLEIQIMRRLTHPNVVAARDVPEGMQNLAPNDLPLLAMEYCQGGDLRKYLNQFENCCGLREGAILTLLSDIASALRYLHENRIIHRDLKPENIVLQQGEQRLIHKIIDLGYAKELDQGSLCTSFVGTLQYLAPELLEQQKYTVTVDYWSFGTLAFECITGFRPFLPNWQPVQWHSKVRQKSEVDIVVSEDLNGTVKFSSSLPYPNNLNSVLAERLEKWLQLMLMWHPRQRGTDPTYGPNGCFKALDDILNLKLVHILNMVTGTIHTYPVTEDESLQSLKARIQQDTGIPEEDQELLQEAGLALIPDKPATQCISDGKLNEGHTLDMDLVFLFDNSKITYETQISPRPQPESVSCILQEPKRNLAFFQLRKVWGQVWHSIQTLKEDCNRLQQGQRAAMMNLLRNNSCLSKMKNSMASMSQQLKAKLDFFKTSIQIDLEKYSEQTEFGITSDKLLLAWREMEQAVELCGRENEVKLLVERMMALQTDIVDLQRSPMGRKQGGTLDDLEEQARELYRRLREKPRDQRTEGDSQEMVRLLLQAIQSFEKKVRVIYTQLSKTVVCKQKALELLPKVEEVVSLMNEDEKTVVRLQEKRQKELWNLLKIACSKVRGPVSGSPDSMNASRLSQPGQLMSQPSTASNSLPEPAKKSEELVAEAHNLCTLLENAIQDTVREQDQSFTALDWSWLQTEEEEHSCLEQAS

[11] = biological target: Serine/threonine-protein kinase Chk2 (Homo sapiens, UniProt O96017); assay: Inhibition of CHK2 (unknown origin)
[12] = biological target: Hepatocyte growth factor receptor (Homo sapiens, UniProt P08581); assay: Inhibition of wild-type MET (unknown origin)
[13] = biological target: Serine/threonine-protein kinase tousled-like 1 (Homo sapiens, UniProt Q9UKI8); assay: Inhibition of TLK1 (unknown origin)
[14] = biological target: Calcium/calmodulin-dependent protein kinase kinase 1 (Homo sapiens, UniProt Q8N5S9); assay: Inhibition of CAMKK1 (unknown origin)
[15] = biological target: Serine/threonine-protein kinase TAO2 (Homo sapiens, UniProt Q9UL54); assay: Inhibition of TAOK2 (unknown origin)
[16] = biological target: Mitogen-activated protein kinase 1 (Homo sapiens, UniProt P28482); assay: Inhibition of ERK2 (unknown origin)
[17] = Cytotoxicity against human MDA-MB-231 cells assessed as cell viability at 100 uM after 6 hrs by CellTiter Glo luminescent assay relative to control; assay type: cell-based; conditions: read-out: Activity
Method in brief: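 Cells seeded at 5 x 10^3 per well and exposed for 6 h to the compound (10, 25, 50 or 100 µM) or to DMSO vehicle. Viability was read as intracellular ATP by CellTiter Glo luminescence.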

[18] = biological target: Tyrosine-protein kinase CSK (Homo sapiens, UniProt P41240); assay: Inhibition of CSK (unknown origin)

Sequence of Hepatocyte growth factor receptor (P08581 whole entry): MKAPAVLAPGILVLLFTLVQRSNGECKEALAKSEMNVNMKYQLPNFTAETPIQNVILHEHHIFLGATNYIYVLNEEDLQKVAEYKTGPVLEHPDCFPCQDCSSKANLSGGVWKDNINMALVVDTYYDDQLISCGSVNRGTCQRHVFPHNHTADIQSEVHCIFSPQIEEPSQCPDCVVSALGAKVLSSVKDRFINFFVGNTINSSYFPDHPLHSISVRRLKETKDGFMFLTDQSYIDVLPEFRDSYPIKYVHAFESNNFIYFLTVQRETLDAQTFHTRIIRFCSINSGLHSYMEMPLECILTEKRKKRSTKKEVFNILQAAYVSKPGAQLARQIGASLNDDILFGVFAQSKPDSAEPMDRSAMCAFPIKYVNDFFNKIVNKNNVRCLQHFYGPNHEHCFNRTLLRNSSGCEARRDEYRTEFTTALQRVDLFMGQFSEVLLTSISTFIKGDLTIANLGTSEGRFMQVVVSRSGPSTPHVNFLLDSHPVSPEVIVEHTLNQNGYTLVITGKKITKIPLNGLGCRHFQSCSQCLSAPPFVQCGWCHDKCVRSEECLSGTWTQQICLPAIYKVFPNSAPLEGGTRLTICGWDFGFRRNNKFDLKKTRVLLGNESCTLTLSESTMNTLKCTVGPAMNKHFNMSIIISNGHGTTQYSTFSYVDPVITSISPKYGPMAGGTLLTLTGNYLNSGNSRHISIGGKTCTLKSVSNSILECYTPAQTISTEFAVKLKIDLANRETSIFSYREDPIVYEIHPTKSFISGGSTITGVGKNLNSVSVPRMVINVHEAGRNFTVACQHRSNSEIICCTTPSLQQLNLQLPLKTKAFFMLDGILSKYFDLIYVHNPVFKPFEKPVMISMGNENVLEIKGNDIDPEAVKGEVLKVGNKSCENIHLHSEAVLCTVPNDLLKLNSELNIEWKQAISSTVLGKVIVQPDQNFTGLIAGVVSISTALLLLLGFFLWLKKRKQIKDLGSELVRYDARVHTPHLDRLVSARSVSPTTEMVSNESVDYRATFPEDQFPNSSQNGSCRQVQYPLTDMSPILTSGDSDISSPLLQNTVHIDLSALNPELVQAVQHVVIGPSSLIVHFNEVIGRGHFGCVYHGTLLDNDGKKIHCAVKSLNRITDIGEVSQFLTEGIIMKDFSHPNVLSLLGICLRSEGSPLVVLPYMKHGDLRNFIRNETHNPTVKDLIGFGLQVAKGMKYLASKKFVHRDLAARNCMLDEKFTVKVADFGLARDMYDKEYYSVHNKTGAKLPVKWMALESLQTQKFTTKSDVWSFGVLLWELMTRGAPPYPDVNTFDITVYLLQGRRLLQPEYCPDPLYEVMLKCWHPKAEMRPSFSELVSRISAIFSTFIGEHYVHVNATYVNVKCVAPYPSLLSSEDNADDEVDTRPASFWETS
Sequence of Serine/threonine-protein kinase TAO2 (Q9UL54 whole entry): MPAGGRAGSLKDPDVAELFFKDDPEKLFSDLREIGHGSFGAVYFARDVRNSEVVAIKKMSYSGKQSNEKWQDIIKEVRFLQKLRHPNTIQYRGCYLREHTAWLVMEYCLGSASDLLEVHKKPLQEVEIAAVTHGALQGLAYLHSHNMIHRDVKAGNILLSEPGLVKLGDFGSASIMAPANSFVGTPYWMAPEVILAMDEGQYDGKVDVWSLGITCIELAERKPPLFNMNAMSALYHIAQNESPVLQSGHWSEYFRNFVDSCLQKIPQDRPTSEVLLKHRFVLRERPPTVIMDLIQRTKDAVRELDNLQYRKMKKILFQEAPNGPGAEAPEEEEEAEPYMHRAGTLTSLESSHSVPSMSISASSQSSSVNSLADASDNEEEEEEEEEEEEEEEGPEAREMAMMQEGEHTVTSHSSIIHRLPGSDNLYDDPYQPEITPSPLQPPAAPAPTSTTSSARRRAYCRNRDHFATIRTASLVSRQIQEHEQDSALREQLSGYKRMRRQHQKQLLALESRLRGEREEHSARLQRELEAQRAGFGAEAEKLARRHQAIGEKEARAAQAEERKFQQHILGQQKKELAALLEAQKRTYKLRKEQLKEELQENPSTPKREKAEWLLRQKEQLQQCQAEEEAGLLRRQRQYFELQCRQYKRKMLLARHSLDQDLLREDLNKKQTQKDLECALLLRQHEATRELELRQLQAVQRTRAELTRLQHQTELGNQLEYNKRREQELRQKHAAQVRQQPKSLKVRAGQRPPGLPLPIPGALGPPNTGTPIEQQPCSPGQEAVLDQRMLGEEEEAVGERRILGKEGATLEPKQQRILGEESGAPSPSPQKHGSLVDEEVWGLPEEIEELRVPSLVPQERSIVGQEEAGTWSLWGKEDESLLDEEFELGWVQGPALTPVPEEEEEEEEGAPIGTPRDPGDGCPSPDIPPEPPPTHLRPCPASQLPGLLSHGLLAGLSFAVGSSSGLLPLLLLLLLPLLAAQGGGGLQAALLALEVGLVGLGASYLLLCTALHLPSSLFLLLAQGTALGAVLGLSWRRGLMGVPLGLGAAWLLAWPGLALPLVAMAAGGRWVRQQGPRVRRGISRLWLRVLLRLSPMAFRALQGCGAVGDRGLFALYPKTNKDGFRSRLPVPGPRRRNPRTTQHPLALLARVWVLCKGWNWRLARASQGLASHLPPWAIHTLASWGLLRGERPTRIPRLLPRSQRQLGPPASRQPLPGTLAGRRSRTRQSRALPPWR
Sequence of Dual specificity mitogen-activated protein kinase kinase 1 (Q02750 whole entry): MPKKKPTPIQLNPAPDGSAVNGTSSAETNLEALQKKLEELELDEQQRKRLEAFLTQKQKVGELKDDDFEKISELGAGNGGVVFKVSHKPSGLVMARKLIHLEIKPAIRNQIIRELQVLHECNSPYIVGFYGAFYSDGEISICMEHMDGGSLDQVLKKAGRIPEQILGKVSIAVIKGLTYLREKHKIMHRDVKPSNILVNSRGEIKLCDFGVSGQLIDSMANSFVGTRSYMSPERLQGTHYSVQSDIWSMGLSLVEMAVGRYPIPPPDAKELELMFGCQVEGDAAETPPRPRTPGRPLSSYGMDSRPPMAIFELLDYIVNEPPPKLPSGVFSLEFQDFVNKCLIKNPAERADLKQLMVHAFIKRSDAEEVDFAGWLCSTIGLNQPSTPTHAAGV
Sequence of Fibroblast growth factor receptor 1 (P11362 whole entry, the tested form may be a part): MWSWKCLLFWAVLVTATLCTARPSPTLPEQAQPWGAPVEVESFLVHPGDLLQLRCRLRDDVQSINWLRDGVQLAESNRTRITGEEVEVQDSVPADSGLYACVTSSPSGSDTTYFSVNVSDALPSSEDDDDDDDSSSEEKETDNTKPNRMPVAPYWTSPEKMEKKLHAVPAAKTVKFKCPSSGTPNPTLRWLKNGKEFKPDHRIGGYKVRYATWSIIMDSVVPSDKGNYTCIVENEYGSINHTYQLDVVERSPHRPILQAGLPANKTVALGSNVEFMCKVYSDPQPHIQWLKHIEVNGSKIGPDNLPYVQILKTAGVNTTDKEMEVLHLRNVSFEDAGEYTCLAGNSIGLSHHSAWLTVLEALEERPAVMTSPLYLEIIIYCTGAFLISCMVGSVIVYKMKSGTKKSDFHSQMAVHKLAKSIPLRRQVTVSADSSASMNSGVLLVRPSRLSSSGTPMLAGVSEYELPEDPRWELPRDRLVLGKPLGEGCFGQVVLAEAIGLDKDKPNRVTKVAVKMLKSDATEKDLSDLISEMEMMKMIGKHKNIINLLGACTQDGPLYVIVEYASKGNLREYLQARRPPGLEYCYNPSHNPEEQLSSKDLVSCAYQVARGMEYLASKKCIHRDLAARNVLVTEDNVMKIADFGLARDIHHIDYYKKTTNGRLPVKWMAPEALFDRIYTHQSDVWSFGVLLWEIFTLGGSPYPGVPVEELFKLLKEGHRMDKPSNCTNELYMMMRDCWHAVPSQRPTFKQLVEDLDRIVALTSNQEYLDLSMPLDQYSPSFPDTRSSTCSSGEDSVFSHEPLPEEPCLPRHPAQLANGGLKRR
Sequence of Receptor-type tyrosine-protein kinase FLT3 (P36888 whole entry): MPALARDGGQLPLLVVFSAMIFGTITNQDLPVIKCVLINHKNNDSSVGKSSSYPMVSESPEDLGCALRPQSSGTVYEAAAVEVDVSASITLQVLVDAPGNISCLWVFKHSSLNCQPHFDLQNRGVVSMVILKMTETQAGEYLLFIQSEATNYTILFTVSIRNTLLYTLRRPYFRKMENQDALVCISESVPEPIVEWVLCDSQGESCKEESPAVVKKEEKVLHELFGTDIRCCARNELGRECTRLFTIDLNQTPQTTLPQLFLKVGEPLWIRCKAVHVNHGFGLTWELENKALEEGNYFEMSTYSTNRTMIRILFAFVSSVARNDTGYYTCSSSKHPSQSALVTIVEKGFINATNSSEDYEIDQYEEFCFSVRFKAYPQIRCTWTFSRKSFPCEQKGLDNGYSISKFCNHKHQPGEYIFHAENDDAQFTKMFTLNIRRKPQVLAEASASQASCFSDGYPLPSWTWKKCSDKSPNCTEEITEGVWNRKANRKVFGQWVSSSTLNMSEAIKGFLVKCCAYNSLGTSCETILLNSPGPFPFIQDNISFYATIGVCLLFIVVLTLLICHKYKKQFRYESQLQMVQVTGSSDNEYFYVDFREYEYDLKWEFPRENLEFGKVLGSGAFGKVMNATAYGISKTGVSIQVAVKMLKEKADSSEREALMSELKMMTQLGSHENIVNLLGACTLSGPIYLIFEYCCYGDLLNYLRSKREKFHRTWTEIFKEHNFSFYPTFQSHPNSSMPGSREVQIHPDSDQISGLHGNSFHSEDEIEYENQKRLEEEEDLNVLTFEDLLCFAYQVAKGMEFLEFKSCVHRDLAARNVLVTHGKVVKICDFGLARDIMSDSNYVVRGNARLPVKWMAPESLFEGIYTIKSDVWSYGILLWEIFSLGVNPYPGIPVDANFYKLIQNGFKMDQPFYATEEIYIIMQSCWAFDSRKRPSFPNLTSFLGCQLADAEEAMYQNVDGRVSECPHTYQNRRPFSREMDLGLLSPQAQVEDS

CC(=O)n1nc(C)c(-c2ccc(Cl)c(Cl)c2)c1N
-0.77%: inhibition (MDA-MB-231)
> 100 µM: IC50 [1] | IC50 [3] | IC50 [5] | IC50 [6] | IC50 [7] | IC50 [8] | IC50 [9] | IC50 [10] | IC50 [11] | IC50 [12] | IC50 [13] | IC50 [14] | IC50 [15] | IC50 [16] | IC50 [18]
≥ 80%: viability at 6 h, 100 µM [17]
3.9%: inhibition (Homo sapiens)
83.4%: inhibition [4]
12 µM: solubility kinetic at 1 h [2]
inactive: inhibition (Mus musculus)
